Data taken from ChEMBL document CHEMBL4270555, “Synthesis and biological evaluation of magnolol derivatives as melatonergic receptor agonists with potential use in depression” (Eur J Med Chem, 2018).
The source made the active and inactive calls. The rule behind the calls is not given here.

How the values were obtained:
[1] = biological target: Melatonin receptor type 1A (Homo sapiens, UniProt P48039); assay: Agonist activity at human MT1 receptor expressed in HEK293 cells at 1 mM after 24 hrs by Fluo-8 dye-based calcium assay relative to control; type: functional, cell-based
Procedure, shortened: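 Fluo-8 calcium assay in HEK293 cells stably expressing human MT1 or MT2, seeded 4×10^4/well and incubated 24 h. Compounds tested at 1.00 mM, agomelatine positive control at 3.33 µM; fluorescence at ex 485/em 525 nm. Agonism expressed as mean ± SD, n = 3.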

Mus musculus [2] = assay: Antidepressant activity in po dosed Kunming mouse assessed as decrease in immobility time by tail suspension test; type: functional; conditions: read-out: MED
Procedure, shortened: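 Male Kunming mice dosed orally at 10, 20 or 40 mg/kg, with fluoxetine and agomelatine 20 mg/kg as references. Mice were hung by the tail with tape about 1 cm from the tip, 50 cm above a box, for 6 min, isolated from sound and view. Immobility in the last 4 min was video-tracked; n = 10, mean ± SEM.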

Mus musculus [3] = assay: Increase in norepinephrine level in Kunming mouse striatum at 40 mg/kg, po treated for 7 days by HPLC-ECD analysis; type: functional, organism-based
Procedure, shortened: (§1)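 Male Kunming mice (18–20 g) given vehicle or 40 mg/kg for 7 days, then killed by cervical dislocation. Frontal cortex, hippocampus, striatum, hypothalamus and thalamus dissected on ice, homogenized in ice-cold 0.2 M perchloric acid with 0.1 mM EDTA, centrifuged 15,000 rpm, 20 min, 4 °C. Supernatant analysed by HPLC-ECD at +0.50 V; phosphate/octanesulfonate mobile phase pH 3.0 with 12% methanol. Levels in ng/g, mean ± SEM.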

Mus musculus [4] = assay: Effect on 5-hydroxytryptamine level in Kunming mouse hippocampus at 40 mg/kg, po treated for 7 days by HPLC-ECD analysis; type: functional, organism-based; procedure, shortened: as §1
Mus musculus [5] = assay: Increase in 5-hydroxyindole-3-acetic acid level in Kunming mouse frontal cortex at 40 mg/kg, po treated for 7 days by HPLC-ECD analysis; type: functional, organism-based; procedure, shortened: as §1
Mus musculus [6] = assay: Increase in ratio of 5-hydroxyindole-3-acetic acid to 5-hydroxytryptamine level in Kunming mouse hippocampus at 40 mg/kg, po treated for 7 days by HPLC-ECD analysis; type: functional, organism-based; procedure, shortened: as §1
Mus musculus [7] = assay: Increase in 4-hydroxy-3-methoxyphenylacetic acid level in Kunming mouse thalamus at 40 mg/kg, po treated for 7 days by HPLC-ECD analysis; type: functional, organism-based; procedure, shortened: as §1
Mus musculus [8] = assay: Increase in ratio of 3,4-dihydroxyphenylacetic acid and 4-hydroxy-3-methoxyphenylacetic acid to dopamine level in Kunming mouse hypothalamus at 40 mg/kg, po treated for 7 days by HPLC-ECD analysis; type: functional, organism-based; procedure, shortened: as §1
[9] = Drug metabolism in Sprague-Dawley rat feces assessed as 5'-(1-hydroxyallyl)-5-propyl-2'-((2S,3R,4S,5S,6R)-3,4,5-trihydroxy-6-(hydroxymethyl)tetrahydro-2H-pyran-2-yloxy)biphenyl-2-yl hydrogen sulfate formation at 100 mg/kg, po by UPLC-IT-TOF-MS analysis; type: ADME, organism-based; conditions: in vivo
Procedure, shortened: (§2)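 Rats (n = 6) housed in metabolic cages received 100.0 mg/kg orally; controls received 0.5% CMC-Na. Plasma, urine and faeces were collected and analyzed by LC-IT-TOF-MS on a C18 column at 30 °C. Gradient 5–100% acetonitrile with 0.05% formic acid over 18 min at 0.2 mL/min; positive and negative ion MS/MS.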

[10] = Drug metabolism in Sprague-Dawley rat urine assessed as (2S,3S,4S,5R,6S)-3,4,5-trihydroxy-6-(5-(1-hydroxyallyl)-5'-(2-hydroxypropyl)-2'-methoxybiphenyl-2-yloxy)tetrahydro-2H-pyran-2-carboxylic acid formation at 100 mg/kg, po by UPLC-IT-TOF-MS analysis; type: ADME, organism-based; conditions: in vivo
Procedure, shortened: (§3)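 Male/unspecified SD rats (n = 6) housed individually in metabolic cages, dosed orally at 100.0 mg/kg; controls given 0.5% CMC-Na orally. Plasma, urine and faeces collected. LC-IT-TOF-MS on C18 column at 30 °C, formic acid (0.05%) water/acetonitrile gradient 5–100% B over 18 min, 0.2 mL/min; positive and negative ion modes with automatic MS/MS.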

[11] = Drug metabolism in Sprague-Dawley rat plasma assessed as 5'-acryloyl-2'-hydroxy-5-propionylbiphenyl-2-yl hydrogen sulfate formation at 100 mg/kg, po by UPLC-IT-TOF-MS analysis; type: ADME, organism-based; conditions: in vivo; procedure, shortened: as §3
[12] = Drug metabolism in Sprague-Dawley rat feces assessed as 5'-acryloyl-2'-hydroxy-5-propionylbiphenyl-2-yl hydrogen sulfate formation at 100 mg/kg, po by UPLC-IT-TOF-MS analysis; type: ADME, organism-based; conditions: in vivo; procedure, shortened: as §2
[13] = Drug metabolism in Sprague-Dawley rat feces assessed as (2S,3S,4S,5R,6S)-6-(5-acryloyl-2'-hydroxy-5'-(1-hydroxyallyl)biphenyl-2-yloxy)-3,4,5-trihydroxytetrahydro-2H-pyran-2-carboxylic acid formation at 100 mg/kg, po by UPLC-IT-TOF-MS analysis; type: ADME, organism-based; conditions: in vivo; procedure, shortened: as §2
[14] = Drug metabolism in Sprague-Dawley rat plasma assessed as 2S,3S,4S,5R,6S)-6-(5,5'-diallyl-2'-((2S,3R,4S,5S,6R)-3,4,5-trihydroxy-6-(hydroxymethyl)tetrahydro-2H-pyran-2-yloxy)biphenyl-2-yloxy)-3,4,5-trihydroxytetrahydro-2H-pyran-2-carboxylic acid formation at 100 mg/kg, po by UPLC-IT-TOF-MS analysis; type: ADME, organism-based; conditions: in vivo; procedure, shortened: as §2
[15] = Drug metabolism in Sprague-Dawley rat feces assessed as 2S,3S,4S,5R,6S)-6-(5,5'-diallyl-2'-((2S,3R,4S,5S,6R)-3,4,5-trihydroxy-6-(hydroxymethyl)tetrahydro-2H-pyran-2-yloxy)biphenyl-2-yloxy)-3,4,5-trihydroxytetrahydro-2H-pyran-2-carboxylic acid formation at 100 mg/kg, po by UPLC-IT-TOF-MS analysis; type: ADME, organism-based; conditions: in vivo; procedure, shortened: as §2
[16] = Drug metabolism in Sprague-Dawley rat feces assessed as 1-(5'-allyl-2'-hydroxy-6-((2S,3R,4S,5S,6R)-3,4,5-trihydroxy-6-(hydroxymethyl)tetrahydro-2H-pyran-2-yloxy)biphenyl-3-yl)prop-2-en-1-one formation at 100 mg/kg, po by UPLC-IT-TOF-MS analysis; type: ADME, organism-based; conditions: in vivo; procedure, shortened: as §2
[17] = Drug metabolism in Sprague-Dawley rat urine assessed as (2R,2'R,3S,3'S,4S,4'S,5R,5'R,6S,6'S)-6,6'-(5,5'-diallylbiphenyl-2,2'-diyl)bis(oxy)bis(2-(hydroxymethyl)tetrahydro-2H-pyran-3,4,5-triol) formation at 100 mg/kg, po by UPLC-IT-TOF-MS analysis; type: ADME, organism-based; conditions: in vivo; procedure, shortened: as §3
[18] = Drug metabolism in Sprague-Dawley rat urine assessed as 5,5'-diallyl-2'-hydroxybiphenyl-2-yl hydrogen sulfate formation at 100 mg/kg, po by UPLC-IT-TOF-MS analysis; type: ADME, organism-based; conditions: in vivo; procedure, shortened: as §3
[19] = Drug metabolism in Sprague-Dawley rat urine assessed as (2S,3S,4S,5R,6S)-6-(5,5'-diallyl-2'-methoxybiphenyl-2-yloxy)-3,4,5-trihydroxytetrahydro-2H-pyran-2-carboxylic acid formation at 100 mg/kg, po by UPLC-IT-TOF-MS analysis; type: ADME, organism-based; conditions: in vivo; procedure, shortened: as §3

Melatonin receptor type 1A, sequence (P48039 whole entry): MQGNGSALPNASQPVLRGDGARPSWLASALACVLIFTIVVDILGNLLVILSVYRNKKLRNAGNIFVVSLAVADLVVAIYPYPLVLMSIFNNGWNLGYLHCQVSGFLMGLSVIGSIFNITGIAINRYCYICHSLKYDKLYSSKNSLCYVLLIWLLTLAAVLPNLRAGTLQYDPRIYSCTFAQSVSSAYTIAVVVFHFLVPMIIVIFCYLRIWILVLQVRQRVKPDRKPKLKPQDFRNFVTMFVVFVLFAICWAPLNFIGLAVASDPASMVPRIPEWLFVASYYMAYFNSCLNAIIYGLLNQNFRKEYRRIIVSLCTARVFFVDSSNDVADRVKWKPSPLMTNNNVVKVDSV

Question: With C=CCc1ccc(O)c(-c2cc(CC=C)ccc2O[C@@H]2O[C@H](CO)[C@@H](O)[C@H](O)[C@H]2O)c1 as the molecule, how does the Activity [1] read?
Answer: 108%

Question: And the minimal effective dose (Mus musculus [2])?
Answer: 10 mg/kg

Question: And the Activity (Mus musculus [3])?
Answer: Active

Question: And the Activity (Mus musculus [4])?
Answer: inactive

Question: What about the Activity (Mus musculus [5]) of the same molecule?
Answer: Active

Question: What about the Activity (Mus musculus [6]) of the same molecule?
Answer: Active

Question: And the Activity (Mus musculus [7])?
Answer: Active

Question: And the Activity (Mus musculus [8])?
Answer: Active

Question: And the Drug metabolism [9]?
Answer: Metabolite_Detected

Question: What about the Drug metabolism [10] of the same molecule?
Answer: Metabolite_Detected

Question: What about the Drug metabolism [11] of the same molecule?
Answer: Metabolite_Notdetected

Question: And the Drug metabolism [12]?
Answer: Metabolite_Notdetected

Question: What about the Drug metabolism [13] of the same molecule?
Answer: Metabolite_Notdetected

Question: What about the Drug metabolism [14] of the same molecule?
Answer: Metabolite_Notdetected

Question: And the Drug metabolism [15]?
Answer: Metabolite_Detected

Question: And the Drug metabolism [16]?
Answer: Metabolite_Notdetected

Question: And the Drug metabolism [17]?
Answer: Metabolite_Detected

Question: And the Drug metabolism [18]?
Answer: Metabolite_Notdetected

Question: What about the Drug metabolism [19] of the same molecule?
Answer: Metabolite_Detected
